Assay results as given in ChEMBL document CHEMBL3808334, “Synthesis and in vitro evaluation of novel triazine analogues as anticancer agents and their interaction studies with bovine serum albumin” (Eur J Med Chem, 2016).

How the values were obtained:
ACHN [1] = test: Growth inhibition of human ACHN cells assessed as cell growth at 10^-4 M incubated for 48 hrs by sulforhodamine B assay; type: functional; details: read-out: Activity
Outline: (§1)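 Five-dose assay: five concentrations from 10-fold or ½-log serial dilutions. Cells are plated at 5,000–40,000 per well according to doubling time, grown 24 h, then exposed 48 h at 37 °C, 5% CO₂. Fixed with cold 50% TCA (final addition) for 60 min at 4 °C and stained with 0.4% SRB in 1% acetic acid. Bound dye is solubilized in 10 mM Tris base and read at 515 nm. GI₅₀ is where [(Ti−Tz)/(C−Tz)]×100 = 50, with a time-zero plate as Tz.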

SN12C = test: Growth inhibition of human SN12C cells assessed as cell growth at 10^-5 M incubated for 48 hrs by sulforhodamine B assay; type: functional; details: read-out: Activity
[2] = Growth inhibition of human BT549 cells assessed as cell growth at 10^-5 M incubated for 48 hrs by sulforhodamine B assay; type: functional; details: BT-549, 48 h, read-out: Activity; outline: as §1
[3] = Growth inhibition of human PC3 cells assessed as cell growth at 10^-6 M incubated for 48 hrs by sulforhodamine B assay; type: functional; details: PC-3, 48 h, read-out: Activity
Albumin = Albumin (Bos taurus, UniProt P02769); test: Binding affinity to bovine serum albumin assessed as binding constant in absorption spectra by Benesie-Hildebrand plot analysis; type: ADME; details: cattle, isolated protein
Albumin, sequence (P02769 whole entry): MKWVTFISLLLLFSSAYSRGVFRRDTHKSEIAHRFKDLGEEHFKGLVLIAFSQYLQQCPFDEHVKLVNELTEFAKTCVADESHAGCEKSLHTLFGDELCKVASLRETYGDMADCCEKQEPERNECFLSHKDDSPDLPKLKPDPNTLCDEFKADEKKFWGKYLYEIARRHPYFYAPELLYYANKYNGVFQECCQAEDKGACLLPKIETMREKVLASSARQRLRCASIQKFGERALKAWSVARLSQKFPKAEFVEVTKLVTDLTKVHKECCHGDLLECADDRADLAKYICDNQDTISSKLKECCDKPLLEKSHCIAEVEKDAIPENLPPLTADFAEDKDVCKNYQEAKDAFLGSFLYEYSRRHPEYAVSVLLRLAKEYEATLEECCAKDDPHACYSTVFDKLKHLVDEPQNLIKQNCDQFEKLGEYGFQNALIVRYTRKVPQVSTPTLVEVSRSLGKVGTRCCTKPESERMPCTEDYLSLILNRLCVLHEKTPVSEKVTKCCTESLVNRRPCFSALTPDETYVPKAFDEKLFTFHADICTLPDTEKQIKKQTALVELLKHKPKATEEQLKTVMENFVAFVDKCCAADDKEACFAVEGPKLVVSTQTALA
Outline: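 BSA, 10 µM, in 0.1 M phosphate buffer pH 7.4, titrated with compound (0–20 µM per the figure; diluted from 10⁻³ mol L⁻¹ DMSO stocks). Run at 300 K in a 1 cm quartz cell. UV spectra taken 200–800 nm after 5 min equilibration; fluorescence excited at 280 nm, emission 351 nm, slit 10 nm. K is the intercept/slope ratio of a linear fit of 1/(A₀−A) or 1/(F₀−F) vs 1/[compound].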

NCI-H23 [4] = test: Growth inhibition of human NCI-H23 cells assessed as cell growth at 10^-4 M incubated for 48 hrs by sulforhodamine B assay; type: functional; details: NCI-H23, 48 h, read-out: Activity
ACHN [5] = test: Growth inhibition of human ACHN cells incubated for 48 hrs by sulforhodamine B assay; type: functional; outline: as §1
NCI/ADR-RES = test: Growth inhibition of human NCI/ADR-RES cells assessed as cell growth at 10^-8 M incubated for 48 hrs by sulforhodamine B assay; type: functional; details: read-out: Activity
[6] = Growth inhibition of human HOP62 cells assessed as cell growth at 10^-6 M incubated for 48 hrs by sulforhodamine B assay; type: functional; details: HOP-62, 48 h, read-out: Activity
[7] = Growth inhibition of human COLO205 cells assessed as cell growth at 10^-7 M incubated for 48 hrs by sulforhodamine B assay; type: functional; details: COLO 205, 48 h, read-out: Activity
Outline: (§2)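 Cells seeded at 5,000–40,000/well according to doubling time and preincubated 24 h at 37 °C, 5% CO2. Time-zero plates were TCA-fixed. DMSO concentrate was diluted in medium with 50 µg/ml gentamicin to give five concentrations (10-fold or ½ log steps), then exposed 48 h. Cells were TCA-fixed, stained with 0.4% SRB and read at 515 nm. Percent growth was taken against time-zero and control; GI50, TGI and LC50 derived.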

[8] = Growth inhibition of human OVCAR5 cells assessed as cell growth at 10^-7 M incubated for 48 hrs by sulforhodamine B assay; type: functional; details: OVCAR-5, 48 h, read-out: Activity
[9] = Growth inhibition of human SF295 cells assessed as cell growth at 10 uM incubated for 48 hrs by sulforhodamine B assay; type: functional; details: SF-295, 48 h, read-out: Activity
NCI-H23 [10] = test: Growth inhibition of human NCI-H23 cells assessed as cell growth at 10 uM incubated for 48 hrs by sulforhodamine B assay; type: functional; details: NCI-H23, 48 h, read-out: Activity
MDA-MB-468 = test: Growth inhibition of human MDA-MB-468 cells assessed as cell growth at 10^-8 M incubated for 48 hrs by sulforhodamine B assay; type: functional; details: MDA-MB-468, 48 h, read-out: Activity
[11] = Growth inhibition of human BT549 cells assessed as cell growth at 10^-8 M incubated for 48 hrs by sulforhodamine B assay; type: functional; details: BT-549, 48 h, read-out: Activity; outline: as §1
Malme-3M = test: Growth inhibition of human MALME-3M cells assessed as cell growth at 10 uM incubated for 48 hrs by sulforhodamine B assay; type: functional; details: read-out: Activity
HT-29 = test: Growth inhibition of human HT-29 cells assessed as cell growth at 10^-8 M incubated for 48 hrs by sulforhodamine B assay; type: functional; details: HT-29, 48 h, read-out: Activity
MDA-MB-435 = test: Growth inhibition of human MDA-MB-435 cells incubated for 48 hrs by sulforhodamine B assay; type: functional; details: MDA-MB-435, 48 h
Outline: (§3)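 Cells were plated at 5,000–40,000 per well according to doubling time and preincubated 24 h at 37 °C in 5% CO2; time-zero plates were then TCA-fixed. Five concentrations (10-fold or ½-log dilutions, DMSO stock) were incubated 48 h. Cells were TCA-fixed, stained with 0.4% SRB and read at 515 nm. GI50 was taken where [(Ti−Tz)/(C−Tz)]×100 = 50.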

NCI-H460 = test: Growth inhibition of human NCI-H460 cells assessed as cell growth at 10^-7 M incubated for 48 hrs by sulforhodamine B assay; type: functional; details: NCI-H460, 48 h, read-out: Activity
[12] = Growth inhibition of human MOLT4 cells assessed as cell growth at 10^-5 M incubated for 48 hrs by sulforhodamine B assay; type: functional; details: MOLT-4, 48 h, read-out: Activity
SR = test: Growth inhibition of human SR cells assessed as cell growth at 10^-6 M incubated for 48 hrs by sulforhodamine B assay; type: functional; details: read-out: Activity
[13] = Growth inhibition of human Caki1 cells assessed as cell growth at 10^-6 M incubated for 48 hrs by sulforhodamine B assay; type: functional; details: CAKI-1, 48 h, read-out: Activity; outline: as §2
K562 = test: Growth inhibition of human K562 cells assessed as cell growth at 10 uM incubated for 48 hrs by sulforhodamine B assay; type: functional; details: K562, 48 h, read-out: Activity
[14] = Growth inhibition of human RXF393 cells assessed as cell growth at 10^-5 M incubated for 48 hrs by sulforhodamine B assay; type: functional; details: RXF 393, 48 h, read-out: Activity
NCI-H322M = test: Growth inhibition of human NCI-H322M cells assessed as cell growth at 10^-8 M incubated for 48 hrs by sulforhodamine B assay; type: functional; details: read-out: Activity
[15] = Growth inhibition of human OVCAR5 cells incubated for 48 hrs by sulforhodamine B assay; type: functional; details: OVCAR-5, 48 h; outline: as §3
[16] = read-out: LC50 (the source's name)
[17] = read-out: pLC50 (the source's name) (converted)

In the case of `c1ccc(-c2nc(Nc3ccc(-c4nc5ccccc5[nH]4)cc3)nc(N3CCOCC3)n2)cc1`, the growth at 100 µM (ACHN [1]) is reported as -70%, the growth at 10 µM (SN12C) is reported as -60% and the growth at 10 µM [2] is reported as -69%. For the same compound, the growth at 1 µM [3] was 92%, the K (Albumin) was 1.2 ×10⁵ /M and the growth at 100 µM (NCI-H23 [4]) was -51%. For the same compound, the GI50 (ACHN [5]; read-out: GI50) was 1.25 µM, the CC50 (ACHN [5]; [16]) was 6.04 µM and the TGI (ACHN [5]; read-out: TGI) was 2.74 µM. The GI50 (ACHN [5]; read-out: pGI50 (converted)) was 1.26 µM, the CC50 (ACHN [5]; [17]) was 6.03 µM and the TGI (ACHN [5]; read-out: pTGI (converted)) was 2.75 µM. It also gave a growth at 0.01 µM (NCI/ADR-RES) of 95%, a growth at 1 µM [6] of 89% and a growth at 0.1 µM [7] of 91%. For the same compound, the growth at 0.1 µM [8] was 99%, the growth at 10 µM [9] was -76.4% and the growth at 10 µM (NCI-H23 [10]) was -59%. It also gave a growth at 0.01 µM (MDA-MB-468) of 96%, a growth at 0.01 µM [11] of 99% and a growth at 10 µM (Malme-3M) of -77.3%. It also gave a growth at 0.01 µM (HT-29) of 105%, a GI50 (MDA-MB-435; read-out: GI50) of 1.76 µM and a CC50 (MDA-MB-435; [16]) of 6.11 µM. For the same compound, the TGI (MDA-MB-435; read-out: TGI) was 3.28 µM, the GI50 (MDA-MB-435; read-out: pGI50 (converted)) was 1.78 µM and the CC50 (MDA-MB-435; [17]) was 6.17 µM. For the same compound, the TGI (MDA-MB-435; read-out: pTGI (converted)) was 3.31 µM, the growth at 0.1 µM (NCI-H460) was 103% and the growth at 10 µM [12] was -53%. The growth at 1 µM (SR) was -20%, the growth at 1 µM [13] was 68% and the growth at 10 µM (K562) was -30.1%. It also gave a growth at 10 µM [14] of -63%, a growth at 0.01 µM (NCI-H322M) of 95% and a GI50 ([15]; read-out: GI50) of 2.16 µM. It also gave a CC50 [15, 16] of 7.49 µM, a TGI ([15]; read-out: TGI) of 4.02 µM and a GI50 ([15]; read-out: pGI50 (converted)) of 2.14 µM. The CC50 [15, 17] was 7.41 µM and the TGI ([15]; read-out: pTGI (converted)) was 3.98 µM.

For `Fc1ccc(-c2nc(Nc3ccc(-c4nc5ccccc5[nH]4)cc3)nc(N3CCOCC3)n2)cc1`, the growth at 100 µM (ACHN [1]) was 3%, the growth at 10 µM (SN12C) was 12% and the growth at 10 µM [2] was -53%. It also gave a growth at 1 µM [3] of 93%, a K (Albumin) of 1 ×10⁵ /M and a growth at 100 µM (NCI-H23 [4]) of -15%. For the same compound, the GI50 (ACHN [5]; read-out: GI50) was 2.55 µM, the CC50 (ACHN [5]; [16]) was > 100 µM and the TGI (ACHN [5]; read-out: TGI) was > 100 µM. For the same compound, the GI50 (ACHN [5]; read-out: pGI50 (converted)) was 2.57 µM, the CC50 (ACHN [5]; [17]) was > 100 µM and the TGI (ACHN [5]; read-out: pTGI (converted)) was > 100 µM. It also gave a growth at 0.01 µM (NCI/ADR-RES) of 98%, a growth at 1 µM [6] of 90% and a growth at 0.1 µM [7] of 99%. For the same compound, the growth at 0.1 µM [8] was 83%, the growth at 10 µM [9] was -63.5% and the growth at 10 µM (NCI-H23 [10]) was 11.3%. The growth at 0.01 µM (MDA-MB-468) was 97%, the growth at 0.01 µM [11] was 94% and the growth at 10 µM (Malme-3M) was -65.7%. It also gave a growth at 0.01 µM (HT-29) of 100%, a GI50 (MDA-MB-435; read-out: GI50) of 1.94 µM and a TGI (MDA-MB-435; read-out: TGI) of 4.04 µM. It also gave a GI50 (MDA-MB-435; read-out: pGI50 (converted)) of 1.95 µM, a TGI (MDA-MB-435; read-out: pTGI (converted)) of 4.07 µM and a growth at 0.1 µM (NCI-H460) of 103%. The growth at 10 µM [12] was -23%, the growth at 1 µM (SR) was 37% and the growth at 1 µM [13] was 87%. The growth at 10 µM (K562) was -22%, the growth at 10 µM [14] was -37% and the growth at 0.01 µM (NCI-H322M) was 101%. The GI50 ([15]; read-out: GI50) was 2.7 µM, the CC50 [15, 16] was > 100 µM and the TGI ([15]; read-out: TGI) was 8.9 µM. The GI50 ([15]; read-out: pGI50 (converted)) was 2.69 µM, the CC50 [15, 17] was > 100 µM and the TGI ([15]; read-out: pTGI (converted)) was 8.91 µM.
